Source: ChEMBL document CHEMBL4725484, “Oxetanyl Sulfoxide MMS-350 Ameliorates Pulmonary Fibrosis In Vitro, In Vivo, and Ex Vivo” (ACS Med Chem Lett, 2020)
Activity calls are given as the source filed them. The rule behind the calls is not given here.

Experiments:
[1] = system: Primary lung fibroblast; assay: Antifibrotic activity against TGFbeta1-induced fibrosis in human primary lung fibroblasts assessed as decrease in fibronectin protein level at 500 ug/ml measured after 72 hrs by immunoblotting analysis; type: functional, tissue-based; details: dose 500.0 µg/ml
Outline: (§1)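 Primary human fibroblasts received vehicle, 10 ng/mL TGFβ1, 500 μg/mL compound, or TGFβ1 plus compound for 72 h. Vehicles were 4 mM HCl/0.1% BSA for TGFβ1 and 1× PBS for compound. Cell lysates and conditioned medium were immunoblotted with GAPDH as internal control. Densitometry is expressed as mean relative change versus vehicle or internal control ± SDEV, N = 3.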

[2] = system: Primary lung fibroblast; assay: Antifibrotic activity against TGFbeta1-induced fibrosis in human primary lung fibroblasts assessed as decrease in collagen type-1 protein level at 500 ug/ml measured after 72 hrs by immunoblotting analysis; type: functional, tissue-based; details: dose 500.0 µg/ml; outline: as §1
[3] = system: Primary lung fibroblast; assay: Antifibrotic activity against TGFbeta1-induced fibrosis in human primary lung fibroblasts assessed as decrease in IGFBP-3 protein level at 500 ug/ml measured after 72 hrs by immunoblotting analysis; type: functional, tissue-based; details: dose 500.0 µg/ml; outline: as §1
[4] = system: Primary lung fibroblast; assay: Antifibrotic activity against TGFbeta1-induced fibrosis in human primary lung fibroblasts assessed as decrease in CTGF protein level at 500 ug/ml measured after 72 hrs by immunoblotting analysis; type: functional, tissue-based; details: dose 500.0 µg/ml; outline: as §1
[5] = system: Primary lung fibroblast; assay: Antifibrotic activity against TGFbeta1-induced fibrosis in human primary lung fibroblasts assessed as decrease in alpha-SMA protein level at 500 ug/ml measured after 72 hrs by immunoblotting analysis; type: functional, tissue-based; details: dose 500.0 µg/ml; outline: as §1
[6] = system: Primary lung fibroblast; assay: Antifibrotic activity in human primary lung fibroblasts assessed as decrease in fibronectin protein level at 500 ug/ml measured after 72 hrs by immunoblotting analysis; type: functional, tissue-based; details: dose 500.0 µg/ml; outline: as §1
[7] = system: Primary lung fibroblast; assay: Antifibrotic activity in human primary lung fibroblasts assessed as decrease in collagen type-1 protein level at 500 ug/ml measured after 72 hrs by immunoblotting analysis; type: functional, tissue-based; details: dose 500.0 µg/ml; outline: as §1
[8] = system: Primary lung fibroblast; assay: Antifibrotic activity in human primary lung fibroblasts assessed as decrease in IGFBP-3 protein level at 500 ug/ml measured after 72 hrs by immunoblotting analysis; type: functional, tissue-based; details: dose 500.0 µg/ml; outline: as §1
[9] = system: Primary lung fibroblast; assay: Antifibrotic activity in human primary lung fibroblasts assessed as decrease in CTGF protein level at 500 ug/ml measured after 72 hrs by immunoblotting analysis; type: functional, tissue-based; details: dose 500.0 µg/ml; outline: as §1
[10] = system: Primary lung fibroblast; assay: Antifibrotic activity in human primary lung fibroblasts assessed as decrease in alpha-SMA protein level at 500 ug/ml measured after 72 hrs by immunoblotting analysis; type: functional, tissue-based; details: dose 500.0 µg/ml; outline: as §1
[11] = system: Primary lung fibroblast; assay: Antifibrotic activity against TGFbeta1-induced fibrosis in human primary lung fibroblasts assessed as decrease in TGFbeta1-induced fibronectin protein level at 500 ug/ml treated at 30 mins to 6 hrs post TGFbeta1 stimulation by immunoblotting analysis; type: functional, tissue-based; details: dose 500.0 µg/ml, time 6.5 hrs
Outline: (§2)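 Therapeutic-timing design in fibroblasts: 500 μg/mL compound was added together with 10 ng/mL TGFβ1 or 30 min to 6 h after TGFβ1. Profibrotic factors were then assessed by immunoblotting.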

[12] = system: Primary lung fibroblast; assay: Antifibrotic activity in against TGFbeta1-induced fibrosis in human primary lung fibroblasts assessed as decrease in collagen type-1 protein level at 500 ug/ml treated at 30 mins to 6 hrs post TGFbeta1 stimulation by immunoblotting analysis; type: functional, tissue-based; details: dose 500.0 µg/ml, time 6.5 hrs; outline: as §2
[13] = system: Primary lung fibroblast; assay: Antifibrotic activity against TGFbeta1-induced fibrosis in human primary lung fibroblasts assessed as decrease in IGFBP-3 protein level at 500 ug/ml treated at 30 mins to 6 hrs post TGFbeta1 stimulation by immunoblotting analysis; type: functional, tissue-based; details: dose 500.0 µg/ml, time 6.5 hrs; outline: as §2
[14] = system: Primary lung fibroblast; assay: Antifibrotic activity against TGFbeta1-induced fibrosis in human primary lung fibroblasts assessed as decrease in CTGF protein level at 500 ug/ml treated at 30 mins to 6 hrs post TGFbeta1 stimulation by immunoblotting analysis; type: functional, tissue-based; details: dose 500.0 µg/ml, time 6.5 hrs; outline: as §2
[15] = system: Primary lung fibroblast; assay: Antifibrotic activity against TGFbeta1-induced fibrosis in human primary lung fibroblasts assessed as decrease in alpha-SMA protein level at 500 ug/ml treated at 30 mins to 6 hrs post TGFbeta1 stimulation by immunoblotting analysis; type: functional, tissue-based; details: dose 500.0 µg/ml, time 6.5 hrs; outline: as §2
[16] = system: Mus musculus; assay: Antifibrotic activity against bleomycin-induced C57BL/6J mouse lung fibrosis model assessed as reduction in COL1A2 mRNA level at 2%, po via gavage administered as single dose measured within 5 days by qRT-PCR analysis; type: functional, organism-based; details: time day <=5
Outline: (§3)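 Mouse groups received PBS, bleomycin, or bleomycin plus 2% compound. Lung histology was assessed 14 days post-treatment. Lung COL1A2 mRNA was measured at 5 days, normalized to GAPDH. Lung hydroxyproline (total collagen) was measured at 14 days. Data are mean ± SD.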

[17] = system: Mus musculus; assay: Antifibrotic activity against bleomycin-induced C57BL/6J mouse lung fibrosis model at 2%, po via gavage administered as single dose measured after 14 days by hematoxylin and eosin staining based microscopic analysis; type: functional, organism-based; details: time day 14; outline: as §3
[18] = system: Mus musculus; assay: Antifibrotic activity against bleomycin-induced C57BL/6J mouse lung fibrosis model assessed as reduction in hydroxyproline level in lung at 2%, po via gavage administered as single dose measured on 14 days by hydroxyproline assay; type: functional, organism-based; details: time day 14; outline: as §3
[19] = Toxicity in bleomycin-induced C57BL/6J mouse lung fibrosis model assessed as improvement in mouse survival relative to control; details: in vivo
[20] = system: Zone of skin; assay: Antifibrotic activity against TGFbeta1-induced dermal fibrosis in human skin assessed as reduction in CTGF expression level stimulated with TGFbeta1 for 24 hrs followed by compound treatment at 500 ug/ml measured after 24 hrs by QRT-PCR analysis; type: functional, tissue-based; details: Skin of body, dose 500.0 µg/ml
Outline: (§4)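 Human skin in organ culture was treated with vehicle (1× PBS) or 10 ng/mL TGFβ1, then given 500 μg/mL compound 24 h later. CTGF expression in whole skin was read 24 h after compound addition. COL1A1 and FN expression in whole skin were read 72 h after compound addition.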

[21] = system: Zone of skin; assay: Antifibrotic activity against TGFbeta1-induced dermal fibrosis in human skin assessed as reduction in COL1A1 expression level stimulated with TGFbeta1 for 24 hrs followed by compound treatment at 500 ug/ml measured after 72 hrs by qRT-PCR analysis; type: functional, tissue-based; details: Skin of body, dose 500.0 µg/ml; outline: as §4
[22] = system: Zone of skin; assay: Antifibrotic activity against TGFbeta1-induced dermal fibrosis in human skin assessed as reduction in fibronectin expression level stimulated with TGFbeta1 for 24 hrs followed by compound treatment at 500 ug/ml measured after 72 hrs by qRT-PCR analysis; type: functional, tissue-based; details: Skin of body, dose 500.0 µg/ml; outline: as §4
[23] = Lipophilicity, log P of the compound; type: physicochemical; details: octanol/water
[24] = Solubility of the compound in water; type: physicochemical; details: buffer
[25] = system: Primary lung fibroblast; assay: Antifibrotic activity against TGFbeta1-induced fibrosis in human primary lung fibroblasts assessed as decrease in fibronectin protein level at 10 to 60 ug/ml measured after 72 hrs by immunoblotting analysis; type: functional, tissue-based; details: dose microg/ml 10-60, time 72.0 hrs
Outline: (§5)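 Primary human fibroblasts were exposed for 72 h to vehicle (DMSO), TGFβ1, or TGFβ1 plus compound at the indicated concentrations. Fibrotic factors in cell lysates and conditioned medium were detected by immunoblotting, with GAPDH as internal control.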

[26] = system: Primary lung fibroblast; assay: Antifibrotic activity against TGFbeta1-induced fibrosis in human primary lung fibroblasts assessed as decrease in collagen type-1 protein level at 10 to 60 ug/ml measured after 72 hrs by immunoblotting analysis; type: functional, tissue-based; details: dose microg/ml 10-60, time 72.0 hrs; outline: as §5
[27] = system: Primary lung fibroblast; assay: Antifibrotic activity against TGFbeta1-induced fibrosis in human primary lung fibroblasts assessed as decrease in IGFBP-3 protein level at 10 to 60 ug/ml measured after 72 hrs by immunoblotting analysis; type: functional, tissue-based; details: dose microg/ml 10-60, time 72.0 hrs; outline: as §5
[28] = system: Primary lung fibroblast; assay: Antifibrotic activity against TGFbeta1-induced fibrosis in human primary lung fibroblasts assessed as decrease in CTGF protein level at 10 to 60 ug/ml measured after 72 hrs by immunoblotting analysis; type: functional, tissue-based; details: dose microg/ml 10-60, time 72.0 hrs; outline: as §5
[29] = system: Primary lung fibroblast; assay: Antifibrotic activity against TGFbeta1-induced fibrosis in human primary lung fibroblasts assessed as decrease in alpha-SMA protein level at 10 to 60 ug/ml measured after 72 hrs by immunoblotting analysis; type: functional, tissue-based; details: dose microg/ml 10-60, time 72.0 hrs; outline: as §5
[30] = system: Primary lung fibroblast; assay: Antifibrotic activity against TGFbeta1-induced fibrosis in human primary lung fibroblasts assessed as decrease in COL1A1 expression level at 91 to 500 ug/ml measured after 48 hrs by qRT-PCR analysis; type: functional, tissue-based; details: dose microg/ml 500, time 48.0 hrs, in the assay text read “at 500 ug/ml” for “at 91 to 500 ug/ml”
Outline: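 Primary fibroblasts were treated for 48 h with TGFβ1 with or without compound (500 μg/mL). Extracted RNA was used for real-time PCR of COL1A1. N = 4, mean ± SD.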

Structure (SMILES): CC1(C[S+]([O-])CC2(C)COC2)COC1
- Activity [1]: Active
- Activity [2]: Active
- Activity [3]: Active
- Activity [4]: Active
- Activity [5]: Active
- Activity [6]: Active
- Activity [7]: Active
- Activity [8]: Active
- Activity [9]: Active
- Activity [10]: Active
- Activity [11]: Active
- Activity [12]: Active
- Activity [13]: Active
- Activity [14]: Active
- Activity [15]: Active
- Activity [16]: Active
- Activity [17]: Active
- Activity [18]: Active
- Activity [19]: 87.5%
- Activity [20]: Active
- Activity [21]: Active
- Activity [22]: Active
- logP [23]: -0.7
- solubility [24]: Soluble

Structure (SMILES): CC1(C[S+]([O-])c2ccccc2)COC1 (racemic)
- Activity [25]: Active
- Activity [26]: Active
- Activity [27]: Active
- Activity [28]: Active
- Activity [29]: Active

Structure (SMILES): [O-][S+](CC1(F)COC1)c1cccc(F)c1 (racemic)
- Activity [30]: Active
